Data as given in ChEMBL document CHEMBL2380279 (Bioorg Med Chem Lett, 2013).

Assays:
[1] = biological target: Delta-type opioid receptor (Homo sapiens, UniProt P41143); assay: Displacement of [3H]DADLE from delta opioid receptor (unknown origin)
In short: (§1)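 Competition radioligand binding. Ki was determined against [3H]DAMGO for MOR, [3H]DADLE for DOR and […] for KOR. Values are the mean of three experiments, each run in duplicate.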

[2] = biological target: Mu-type opioid receptor (Homo sapiens, UniProt P35372); assay: Displacement of [3H]DAMGO from mu opioid receptor (unknown origin); in short: as §1
[3] = organism: Homo sapiens; assay: Selectivity ratio of Ki for delta opioid receptor (unknown origin) to Ki for kappa opioid receptor (unknown origin)
[4] = biological target: T1, Kappa-type opioid receptor (Homo sapiens, UniProt P41145); assay: Agonist activity at kappa opioid receptor in human HEK293 cells assessed as stimulation of Galphai signaling by cAMP assay; type: functional, cell-based
In short: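 Live HEK293 cells carrying the cAMP biosensor GloSensor-22F. Galphai activation through KOR was read from the cAMP signal. EC50 reported as mean ± SD.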

[5] = biological target: T1, Kappa-type opioid receptor; assay: Displacement of [3H]U69593 from kappa opioid receptor (unknown origin); in short: as §1
[6] = organism: Homo sapiens; assay: Selectivity ratio of Ki for mu opioid receptor (unknown origin) to Ki for kappa opioid receptor (unknown origin)

Delta-type opioid receptor, sequence (P41143 whole entry): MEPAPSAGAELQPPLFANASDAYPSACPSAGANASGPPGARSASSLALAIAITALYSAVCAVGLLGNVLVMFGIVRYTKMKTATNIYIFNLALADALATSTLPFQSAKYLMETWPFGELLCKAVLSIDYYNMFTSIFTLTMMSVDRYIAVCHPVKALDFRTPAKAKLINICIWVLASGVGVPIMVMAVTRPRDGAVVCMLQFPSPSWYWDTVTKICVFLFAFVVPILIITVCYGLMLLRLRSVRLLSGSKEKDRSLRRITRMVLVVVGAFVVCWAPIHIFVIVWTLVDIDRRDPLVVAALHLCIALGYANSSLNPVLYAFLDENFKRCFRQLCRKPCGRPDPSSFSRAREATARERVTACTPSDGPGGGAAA
T1 sequence (P41145 whole entry): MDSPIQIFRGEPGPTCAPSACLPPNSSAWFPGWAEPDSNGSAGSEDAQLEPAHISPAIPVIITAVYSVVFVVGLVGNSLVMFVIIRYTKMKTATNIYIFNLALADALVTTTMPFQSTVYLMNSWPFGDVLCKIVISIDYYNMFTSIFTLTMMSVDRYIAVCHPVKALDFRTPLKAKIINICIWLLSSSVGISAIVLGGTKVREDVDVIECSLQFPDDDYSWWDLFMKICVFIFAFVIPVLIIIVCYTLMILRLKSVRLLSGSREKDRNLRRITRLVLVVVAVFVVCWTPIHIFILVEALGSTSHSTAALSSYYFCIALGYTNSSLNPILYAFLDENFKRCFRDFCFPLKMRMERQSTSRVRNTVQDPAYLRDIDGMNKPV
Mu-type opioid receptor, sequence (P35372 whole entry): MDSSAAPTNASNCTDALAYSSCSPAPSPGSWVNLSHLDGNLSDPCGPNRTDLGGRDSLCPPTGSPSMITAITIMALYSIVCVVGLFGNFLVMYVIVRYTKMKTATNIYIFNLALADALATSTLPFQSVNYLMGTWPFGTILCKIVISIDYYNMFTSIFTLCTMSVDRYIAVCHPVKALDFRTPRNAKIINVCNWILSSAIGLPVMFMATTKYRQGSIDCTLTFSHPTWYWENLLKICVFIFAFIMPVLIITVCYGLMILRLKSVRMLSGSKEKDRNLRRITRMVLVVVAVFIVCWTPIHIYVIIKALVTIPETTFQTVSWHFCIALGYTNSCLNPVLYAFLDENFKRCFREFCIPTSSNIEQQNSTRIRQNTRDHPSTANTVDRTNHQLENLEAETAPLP

Compound | Ki [1] [µM] | Ki [2] [µM] | Ratio Ki [3] | EC50 [4] [µM] | Ki [5] [µM] | Ratio Ki [6]
COC(=O)CCC(=O)O[C@H]1C[C@@H](C(=O)OC)[C@]2(C)CC[C@H]3C(=O)O[C@H](c4ccoc4)C[C@]3(C)[C@H]2C1=O | > 10 | > 10 | > 277 | 0.855 | 0.036 | –
CCOC(=O)CC(=O)O[C@H]1C[C@@H](C(=O)OC)[C@]2(C)CC[C@H]3C(=O)O[C@H](c4ccoc4)C[C@]3(C)[C@H]2C1=O [ETHYLSALVINORINB-2-O-MALONATE] | > 10 | > 10 | > 476 | 0.052 | 0.021 | –
CCOC(=O)/C=C/C(=O)O[C@H]1C[C@@H](C(=O)OC)[C@]2(C)CC[C@H]3C(=O)O[C@H](c4ccoc4)C[C@]3(C)[C@H]2C1=O | > 10 | 0.724 | > 23 | – | 0.427 | 2
COC(=O)/C=C/C(=O)O[C@H]1C[C@@H](C(=O)OC)[C@]2(C)CC[C@H]3C(=O)O[C@H](c4ccoc4)C[C@]3(C)[C@H]2C1=O | > 10 | 0.711 | > 256 | 0.07 | 0.039 | 18
COC(=O)[C@@H]1C[C@H](OC(=O)CC(=O)OC(C)(C)C)C(=O)[C@H]2[C@@]1(C)CC[C@H]1C(=O)O[C@H](c3ccoc3)C[C@]21C | > 10 | > 10 | > 67 | – | 0.148 | –
COC(=O)[C@@H]1C[C@H](OC(=O)CCCC(=O)O)C(=O)[C@H]2[C@@]1(C)CC[C@H]1C(=O)O[C@H](c3ccoc3)C[C@]21C | > 10 | 4.57 | > 38 | – | 0.263 | 17
COC(=O)[C@@H]1C[C@H](OC(=O)CSC#N)C(=O)[C@H]2[C@@]1(C)CC[C@H]1C(=O)O[C@H](c3ccoc3)C[C@]21C [22-THIOCYANATOSALVINORIN A] | > 10 | > 10 | – | – | – | –
COC(=O)[C@@H]1C[C@H](O)C(=O)[C@H]2[C@@]1(C)CC[C@H]1C(=O)O[C@H](c3ccoc3)C[C@]21C [SALVINORIN B] | > 10 | > 10 | – | – | – | –
COC(=O)[C@@H]1C[C@H](OC(=O)CCC(=O)O)C(=O)[C@H]2[C@@]1(C)CC[C@H]1C(=O)O[C@H](c3ccoc3)C[C@]21C | > 10 | > 10 | – | – | 4.07 | –
CCOC(=O)CCC(=O)O[C@H]1C[C@@H](C(=O)OC)[C@]2(C)CC[C@H]3C(=O)O[C@H](c4ccoc4)C[C@]3(C)[C@H]2C1=O | > 10 | > 10 | > 23 | – | 0.437 | –
COC(=O)CCCC(=O)O[C@H]1C[C@@H](C(=O)OC)[C@]2(C)CC[C@H]3C(=O)O[C@H](c4ccoc4)C[C@]3(C)[C@H]2C1=O | > 10 | 5.01 | > 33 | – | 0.302 | 16
COC(=O)CC(=O)O[C@H]1C[C@@H](C(=O)OC)[C@]2(C)CC[C@H]3C(=O)O[C@H](c4ccoc4)C[C@]3(C)[C@H]2C1=O | 4.32 | > 10 | 2160 | 0.137 | 0.002 | –
COC(=O)[C@@H]1C[C@H](OC(=O)c2ccccc2C(=O)O)C(=O)[C@H]2[C@@]1(C)CC[C@H]1C(=O)O[C@H](c3ccoc3)C[C@]21C | > 10 | > 10 | > 4 | – | 2.29 | –
COC(=O)CCCCC(=O)O[C@H]1C[C@@H](C(=O)OC)[C@]2(C)CC[C@H]3C(=O)O[C@H](c4ccoc4)C[C@]3(C)[C@H]2C1=O | > 10 | > 10 | > 17 | – | 0.575 | –
COC(=O)[C@@H]1C[C@H](OC(=O)/C=C\C(=O)O)C(=O)[C@H]2[C@@]1(C)CC[C@H]1C(=O)O[C@H](c3ccoc3)C[C@]21C | > 10 | > 10 | 1 | – | > 10 | 1
